Experimental data: ChEMBL document CHEMBL3351336, “Synthesis and evaluation of novel triazoles and mannich bases functionalized 1,4-dihydropyridine as angiotensin converting enzyme (ACE) inhibitors” (Bioorg Med Chem, 2014)
Activity calls are given as the source filed them. No cut-off for these calls is given here.

Key:
[1] = molecular target: T1, Angiotensin-converting enzyme (Oryctolagus cuniculus) (UniProt P12822); assay: (§1) Inhibition of rabbit lung ACE using hippuryl-histidyl-leucine as substrate assessed as release of hippuric acid incubated for 10 mins prior to substrate addition measured after 30 mins by spectrophotometry
T1 sequence (whole entry): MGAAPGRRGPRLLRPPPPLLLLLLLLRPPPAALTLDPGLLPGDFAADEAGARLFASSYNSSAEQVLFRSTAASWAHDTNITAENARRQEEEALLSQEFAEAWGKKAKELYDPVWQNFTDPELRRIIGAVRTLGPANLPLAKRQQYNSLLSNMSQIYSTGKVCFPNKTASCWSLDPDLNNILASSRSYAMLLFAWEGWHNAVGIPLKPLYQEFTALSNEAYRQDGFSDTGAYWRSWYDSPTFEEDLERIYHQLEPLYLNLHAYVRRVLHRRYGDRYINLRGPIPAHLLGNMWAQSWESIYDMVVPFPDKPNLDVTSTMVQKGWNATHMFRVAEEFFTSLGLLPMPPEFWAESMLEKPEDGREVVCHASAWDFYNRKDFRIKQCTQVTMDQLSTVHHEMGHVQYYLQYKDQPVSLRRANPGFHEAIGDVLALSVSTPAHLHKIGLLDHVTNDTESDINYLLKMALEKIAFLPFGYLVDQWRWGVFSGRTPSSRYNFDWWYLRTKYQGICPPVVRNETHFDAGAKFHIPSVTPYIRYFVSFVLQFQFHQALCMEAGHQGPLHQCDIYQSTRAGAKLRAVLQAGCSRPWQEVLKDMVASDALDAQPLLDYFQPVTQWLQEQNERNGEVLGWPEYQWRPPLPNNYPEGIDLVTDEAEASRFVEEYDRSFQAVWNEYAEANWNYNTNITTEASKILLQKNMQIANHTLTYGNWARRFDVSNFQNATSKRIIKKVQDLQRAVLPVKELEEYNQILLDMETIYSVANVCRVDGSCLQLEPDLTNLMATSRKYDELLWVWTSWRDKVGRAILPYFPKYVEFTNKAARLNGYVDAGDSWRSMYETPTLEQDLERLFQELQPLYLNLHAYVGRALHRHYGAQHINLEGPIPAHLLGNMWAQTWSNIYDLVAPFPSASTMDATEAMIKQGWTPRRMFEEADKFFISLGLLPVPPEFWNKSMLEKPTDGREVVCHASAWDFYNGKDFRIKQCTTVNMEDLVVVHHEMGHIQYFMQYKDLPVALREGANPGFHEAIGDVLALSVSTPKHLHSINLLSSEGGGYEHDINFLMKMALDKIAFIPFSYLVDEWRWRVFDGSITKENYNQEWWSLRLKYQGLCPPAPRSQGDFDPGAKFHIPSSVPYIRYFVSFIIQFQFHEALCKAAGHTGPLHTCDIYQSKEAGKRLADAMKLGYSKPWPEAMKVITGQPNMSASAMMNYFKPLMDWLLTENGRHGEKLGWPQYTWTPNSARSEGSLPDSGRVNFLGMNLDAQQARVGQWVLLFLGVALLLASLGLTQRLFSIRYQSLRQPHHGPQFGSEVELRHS

[2] = molecular target: T2, Angiotensin-converting enzyme (Oryctolagus cuniculus, UniProt P12822); assay: as §1
T2 sequence (P12822 whole entry): T1 sequence (whole entry)

A549 = assay: Cytotoxicity against human A549 cells after 24 hrs by MTT assay; format: cell-based; settings: A549, 24 h
Procedure, shortened: (§2)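 Cells kept in DMEM with 10% heat-inactivated FBS, penicillin, streptomycin and 2 mM L-glutamine at 37 °C, 5% CO2, passaged every 2–3 days. 1 × 10^4 cells/well seeded, grown 24 h, then exposed to compounds (10 µM–1000 µM) beside vehicle control for 24 h. MTT added for 4 h, formazan dissolved in DMSO, absorbance read at 540 nm; survival versus control, EC50 by probit analysis.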

HEK293 = assay: Cytotoxicity against human HEK293 cells after 24 hrs by MTT assay; format: cell-based; settings: HEK293, 24 h; procedure, shortened: as §2

Row | inhibition [1] | IC50 [2] | Structure (SMILES) | IC50 (A549) | IC50 (HEK293)
1 | Dose-dependent effect | 0.928 µM | CCOC(=O)C1=C(C)NC(C)=C(C(=O)OCC)C1c1cc(Br)cc(Br)c1OCC#CCN1CCN(CCO)CC1 | > 1000 µM | > 1000 µM
2 | inactive |  | CCOC(=O)C1=C(C)NC(C)=C(C(=O)OCC)C1c1cc(Br)cc(Br)c1OCC#CCN1CCN(C)CC1 |  | 
3 | inactive |  | CCOC(=O)C1=C(C)NC(C)=C(C(=O)OCC)C1c1cccc(OC)c1OCC#CCN1CCOCC1 |  | 
4 | inactive |  | CCOC(=O)C1=C(C)NC(C)=C(C(=O)OCC)C1c1cc(Br)ccc1OCc1cn(CC(=O)Nc2nnc(C(F)(F)F)s2)nn1 |  | 
5 | Dose-dependent effect | 0.653 µM | CCOC(=O)C1=C(C)NC(C)=C(C(=O)OCC)C1c1cccc(OC)c1OCc1cn(CCC(F)(F)C(F)(F)C(F)(F)C(F)(F)C(F)(F)C(F)(F)C(F)(F)C(F)(F)F)nn1 | > 1000 µM | > 1000 µM
6 | inactive |  | CCOC(=O)C1=C(C)NC(C)=C(C(=O)OCC)C1c1cc(Br)ccc1OCc1cn(CC(=O)NC2CCCCC2)nn1 |  | 
7 | inactive |  | CCOC(=O)C1=C(C)NC(C)=C(C(=O)OCC)C1c1cccc(OC)c1OCC#CCN1CCN(C)CC1 |  | 
8 | inactive |  | CCOC(=O)C1=C(C)NC(C)=C(C(=O)OCC)C1c1cc(Br)cc(Br)c1OCc1cn(CC(=O)NCCC(=O)O)nn1 |  | 
9 | inactive |  | CCOC(=O)C1=C(C)NC(C)=C(C(=O)OCC)C1c1cccc(OC)c1OCC#CCN1CCCC1 |  | 
10 | inactive |  | CCOC(=O)C1=C(C)NC(C)=C(C(=O)OCC)C1c1cc(Br)cc(Br)c1OCc1cn(CC(=O)NCc2ccc(OC(F)(F)F)cc2)nn1 |  | 

Continued, compound first:

Row | Structure (SMILES) | inhibition [1] | IC50 [2] | IC50 (A549) | IC50 (HEK293)
11 | CCOC(=O)C1=C(C)NC(C)=C(C(=O)OCC)C1c1cc(Br)ccc1OCC#CCN1CCN(c2ccccn2)CC1 | inactive |  |  | 
12 | CCOC(=O)C1=C(C)NC(C)=C(C(=O)OCC)C1c1cc(Br)cc(Br)c1OCC#CCN1CCN(c2ccc(F)cc2)CC1 | inactive |  |  | 
13 | CCOC(=O)C1=C(C)NC(C)=C(C(=O)OCC)C1c1cc(Br)ccc1OCC#CCN1CCOCC1 | inactive |  |  | 
14 | CCOC(=O)C1=C(C)NC(C)=C(C(=O)OCC)C1c1cc(Br)cc(Br)c1OCC#CCN1CCN(c2ccccn2)CC1 | inactive |  |  | 
15 | CCOC(=O)C1=C(C)NC(C)=C(C(=O)OCC)C1c1cc(Br)cc(Br)c1OCc1cn(CC(=O)NC2CC2)nn1 | inactive |  |  | 
16 | CCOC(=O)C1=C(C)NC(C)=C(C(=O)OCC)C1c1cccc(OC)c1OCC#CCN1CCC(C(=O)OCC)CC1 | inactive |  |  | 
17 | NCCCC[C@H](N[C@@H](CCc1ccccc1)C(=O)O)C(=O)N1CCC[C@H]1C(=O)O [LISINOPRIL ANHYDROUS] |  | 0.281 µM |  | 
18 | CCOC(=O)C1=C(C)NC(C)=C(C(=O)OCC)C1c1cccc(OC)c1OCc1cn(CC(=O)Nc2nc3ccc(F)cc3s2)nn1 | Dose-dependent effect | 0.713 µM | > 1000 µM | > 1000 µM
19 | CCOC(=O)C1=C(C)NC(C)=C(C(=O)OCC)C1c1cccc(OC)c1OCC#CCN1CCN(c2ccccc2)CC1 | inactive |  |  | 
20 | COc1cccc2c1C(=O)c1c(O)c3c(c(O)c1C2=O)C[C@@](O)(C(=O)CO)C[C@@H]3O[C@H]1C[C@H](N)[C@H](O)[C@H](C)O1 [DOXORUBICIN] |  |  | 2.6 µM | 0.69 µM
21 | CCOC(=O)C1=C(C)NC(C)=C(C(=O)OCC)C1c1cccc(OC)c1OCc1cn(CC(=O)Nc2nnc(C(F)(F)F)s2)nn1 | Dose-dependent effect | 0.409 µM | > 1000 µM | > 1000 µM
22 | CCOC(=O)C1=C(C)NC(C)=C(C(=O)OCC)C1c1cc(Br)cc(Br)c1OCc1cn(CC(=O)Nc2cccc(C(=O)O)c2)nn1 | inactive |  |  | 
23 | CCOC(=O)C1=C(C)NC(C)=C(C(=O)OCC)C1c1cc(Br)cc(Br)c1OCc1cn(CC(=O)Nc2ccc(SC(F)(F)F)cc2)nn1 | inactive |  |  | 
